Experimental data reported in ChEMBL document CHEMBL5506013, “Mitochondria-Selective Dicationic Small-Molecule Ligand Targeting G-Quadruplex Structures for Human Colorectal Cancer Therapy” (J Med Chem, 2024).
Calls of active or inactive are those of the source. No cut-off for these calls is given here.

Assays:
HFF-1 [1] = assay: Downregulation of ND1 gene expression in human HFF-1 cells at 0 to 4 uM measured after 48 hrs by q-PCR analysis; type: functional, cell-based; details: dose 0-4 µM
[2] = Toxicity in BALB/c nude mouse assessed as change in hemoglobin level at 5 mg/kg, iv administered every two days for 16 days; type: organism-based; details: in vivo, 384 h, time 16 day
Outline: (§1)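 HCT116 xenograft-bearing male Balb/c nude mice (6/group) dosed iv at 5 mg/kg every two days or with PBS. Whole blood collected at sacrifice on day 16 for hematology parameters.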

[3] = Drug localization in human HCT-116 cells by measuring red foci at 4 uM incubated for 1 hr in presence of MitoPDS by hoechst33342 staining based analysis; type: ADME, cell-based; details: hct-116, 1 h
Outline: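 Pretreatment of live HCT116 cells: FCCP 1 uM for 20 min, cyclosporin A 1 uM for 24 h, DMOG 100 uM for 24 h, or MitoPDS at several concentrations for 3 h (applied after dye loading). Cells loaded with ligand 4 uM (excitation 488 nm) for 1 h and Hoechst33342 1 uM for 30 min. Red foci counted by confocal imaging in 100 cells. Mean ± SEM, t test.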

Quadruplex DNA [4] = assay: Binding affinity to mito 29 G4 DNA (unknown origin) assessed as dissociation constant measured upto 450 secs by surface plasmon resonance assay; type: nucleic-acid assay
Outline: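 Surface plasmon resonance in buffer at 25 °C. Four G4-mtDNAs (Mito 78, Mito 55, Mito 29, Mito 0.5-16) and the hairpin HP19 served as substrates. Kd was derived from the sensorgrams.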

HCT-116 [5] = assay: Induction of apoptosis in human HCT-116 cells at upto 4 uM measured after 72 hrs by annexin V-BUV396 and 7-AAD staining based flow cytometry analysis (reference value: 2.64%); type: functional; details: up to 4 µM
Outline: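 HCT116 cells treated at 0-4 uM for 72 h, stained with Annexin V-BUV396 and 7-AAD, and the apoptotic fraction quantified by flow cytometry.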

HCT-116 [6] = assay: Downregulation of COX3 protein level in human HCT-116 cells at upto 4 uM incubated for 48 hrs by Western blot analysis; type: functional, cell-based
Quadruplex DNA [7] = assay: Binding affinity to mito 29 G4 DNA (unknown origin) assessed as increase in fluorescence intensity by fluorescence spectrophotometric analysis; type: nucleic-acid assay
Outline: (§2)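 Oligonucleotides were pre-annealed at 95 °C for 10 min, then cooled slowly. Ligand (5 uM) was mixed with 20 uM DNA in buffer. Emission was collected over 550–800 nm, and enhancement was taken at 650 nm as F/F0.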

HeLa = assay: Antiproliferative activity against human HeLa cells measured after 48 hrs by MTT assay; type: functional, cell-based
Outline: (§3)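 Cells exposed to the ligands for 48 h. Viability was read by MTT, and the IC50 was derived from the response.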

HCT-116 [8] = assay: Induction of cell senescence in human HCT-116 cells assessed by increase SA-beta-Gal positive cells at upto 4 uM measured after 72 hrs by SA-bet-gal assay
HFF-1 [9] = assay: Downregulation of ND5 mRNA level in human HFF-1 cells at 0 to 4 uM measured after 48 hrs by qRT-PCR analysis; type: functional, cell-based; details: dose 0-4 µM
[10] = Toxicity in BALB/c nude mouse assessed as change in mean platelet volume at 5 mg/kg, iv administered every two days for 16 days; type: organism-based; details: in vivo, 384 h, time 16 day; outline: as §1
[11] = Drug localization in human HCT-116 cells transfected with Cy5-HP19 non G4 DNA at 4 uM incubated for 1 hr by hoechst33342 staining based analysis; type: ADME, cell-based; details: hct-116, 1 h
Outline: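 HCT116 cells transfected with Cy5-labelled DNA (excitation 635 nm) for 24 h. Ligand 4 uM added for 1 h, then Hoechst33342 1 uM for 30 min. Colocalization of ligand with Cy5 quantified by Pearson r from confocal images.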

[12] = Drug localization in nucleus of human HCT-116 cells at 4 uM measured upto 12 hrs by hoechst33342 staining based live cell imaging analysis; type: ADME, subcellular; details: hct-116, 12 h
[13] = Drug localization in endoplasmic reticulum of living human HCT-116 cells assessed as colocalization at 4 uM incubated for 1 hr by ER-tracker blue staining based analysis; type: ADME, subcellular; details: hct-116, 1 h
Outline: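 Live HCT116 cells co-stained with ligand and ER-Tracker Blue. Colocalization assessed by confocal imaging.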

HCT-116 [14] = assay: Downregulation of mitochondrial respiratory chain complex III level in human HCT-116 cells at upto 4 uM measured after 48 hrs by Western blot analysis; type: functional, cell-based
HCT-116 [15] = assay: Induction of cell cycle arrest in human HCT-116 cells assessed as accumulation of cells at G0/G1 phase at 1 to 4 uM measured after 72 hrs by PI staining based flow cytometry analysis (reference value: 50.66%); type: functional; details: dose 1-4 µM
Outline: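 HCT116 cells treated at 0-4 uM for 72 h. Cell-cycle distribution measured by flow cytometry and G0/G1 percentage recorded.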

[16] = Drug localization in human HCT-116 cells overexpressing eBFP tagged Pif1 by measuring red foci at 4 uM incubated for 1 hr by hoechst33342 staining based analysis; type: ADME, cell-based; details: hct-116, 1 h
Outline: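 HCT116 cells overexpressing eBFP-tagged Pif1 (excitation 405 nm), with an eBFP-only control. Cells incubated with ligand 4 uM (excitation 488 nm) for 1 h, then red foci imaged by confocal microscopy in 100 cells. Mean ± SEM, t test.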

HCT-116 [17] = assay: Downregulation of Ki67 expression level in human HCT-116 cells at upto 4 uM measured after 72 hrs by immunofluorescence analysis; type: functional, cell-based
Outline: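 HCT116 cells treated with ligand at 0-4 uM for 72 h. Lamin B1 and Ki67 imaged by immunofluorescence (excitation 635 nm), or lamin B1 probed on Western blot with β-actin as loading control.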

HCT-116 [18] = assay: Antitumor activity against human HCT-116 cells xenografted in Balb/c nude mouse model assessed as inhibition of tumor growth at 5 mg/kg, iv administered every two days for 16 days; type: functional, organism-based; details: time 16.0 day
Outline: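 Male Balb/c nude mice carrying HCT116 xenografts, 6 per group. Dosing was intravenous every two days at 5 mg/kg, with a PBS-injected control group. Body weight and tumour growth were tracked. Tumours were excised and weighed after 16 days.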

Quadruplex DNA [19] = assay: Binding affinity to Mut 78 G4 DNA (unknown origin) assessed as increase in fluorescence intensity by fluorescence spectrophotometric analysis; type: nucleic-acid assay; outline: as §2
[20] = Antiproliferative activity against human HFF-1 cells measured after 48 hrs by MTT assay; type: toxicity, cell-based; details: HFF-1 cells; outline: as §3
HCT-116 [21] = assay: Downregulation of ND3 mRNA level in human HCT-116 cells at 0 to 4 uM measured after 48 hrs by qRT-PCR analysis; type: functional, cell-based; details: dose 0-4 µM
HFF-1 [22] = assay: Induction of morphological changes in human HFF-1 cells at 4 uM by microscopy based analysis; type: functional, cell-based
Outline: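 HCT116 and HFF1 cells treated with ligand at 4 uM alongside untreated controls. Morphology examined by microscopy at 100x.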

HCT-116 [23] = assay: Antiproliferative activity against human HCT-116 cells measured after 48 hrs by MTT assay; type: functional, cell-based; details: HCT-116, 48 h; outline: as §3
Quadruplex DNA [24] = assay: Binding affinity to Mito 78 G4 DNA (unknown origin) assessed as increase in CD signal at 5 uM at 290 nMby circular dichroism spectroscopic analysis; type: nucleic-acid assay
Quadruplex DNA [25] = assay: Binding affinity to Mut 55 G4 DNA (unknown origin) assessed as increase in fluorescence intensity by fluorescence spectrophotometric analysis; type: nucleic-acid assay; outline: as §2
PANC-1 = assay: Antiproliferative activity against human PANC-1 cells measured after 48 hrs by MTT assay; type: functional, cell-based; details: PANC-1, 48 h; outline: as §3

Drug uptake [3]: Not Active | Kd (Quadruplex DNA [4]): 0.11 µM | Activity (Quadruplex DNA [7]): Active | IC50 (HeLa): 23.5 µM | Drug uptake [11]: Not Active | Drug uptake [12]: Not Active | Drug uptake [13]: Not Active | Drug uptake [16]: Not Active | Activity (Quadruplex DNA [19]): inactive | IC50 (HCT-116 [23]): 3.4 µM | Activity (Quadruplex DNA [24]): Active | Activity (Quadruplex DNA [25]): inactive | IC50 (PANC-1): 24.8 µM
Structure (SMILES): C(=C\c1ccc2ccccc2[n+]1CCCCCCCC[n+]1c(/C=C/c2ccc(N3CCCCC3)cc2)ccc2ccccc21)/c1ccc(N2CCCCC2)cc1.[I-].[I-]
Activity (HFF-1 [1]): inactive | Activity [2]: Non-Toxic | Activity (HCT-116 [5]): 27.4% | Activity (HCT-116 [6]): Active | Activity (HCT-116 [8]): Active | Activity (HFF-1 [9]): Active | Activity [10]: Non-Toxic | Activity (HCT-116 [14]): Active | Activity (HCT-116 [15]): 66.01% | Activity (HCT-116 [17]): Active | Activity (HCT-116 [18]): Active | IC50 at 48 h [20]: 32.7 µM | Activity (HCT-116 [21]): Active | Activity (HFF-1 [22]): Active
